# Assay outcomes: PubChem, Johns Hopkins Ion Channel Center
# Most compounds without a hit are left out; they make up all but 3.8% or so of the library.
# Kir21 inh: blocks the mouse Kir2.1 inward-rectifier potassium channel. HEK293-Kir2.1, FluxOR thallium flux fluorescence; active compounds read low. P35561. B-score at 10 µM. actives 0.85% (n = 310,000);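 active = fluorescence ratio B-score at or below minus 3 SD of library scores, with starting-brightness B-score within 2 SD, cut at about -4.2 in these data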;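 also: channel flux triggered by added potassium and thallium sulfate stimulus; B-score of peak minus minimum fluorescence over baseline after thallium stimulus; more negative B-score means stronger Kir2.1 block with less thallium influx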
# KCNQ1 inh: human KCNQ1 channel inhibition | CHO-K1 KCNQ1, FluxOR thallium flux fluorescence; active compounds read high | P51787 | B-score at 10 µM | actives 1.3% (n = 310,000) | AID 2642;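 active = compounds whose thallium flux B-score, printed positive for inhibition, exceeds three library SD while starting fluorescence stays within three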;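 also: channel opened by potassium depolarization with thallium stimulus after 20 min compound exposure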
# KCNK3 block: human KCNK3 channel inhibition, primary screen. B-score at 10 µM. actives 0.84% (n = 340,000). O14649. CHO-KCNK3 thallium flux, FluxOR fluorescence; active compounds read low. AID 602410;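 active = B-score under library mean minus 4 SD, starting fluorescence ratio at most library mean plus 5 SD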;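 also: more negative B-score means stronger inhibition of thallium flux through KCNK3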
# KCNQ1 act: human KCNQ1 channel potentiation or activation; B-score at 10 µM; AID 2648; CHO-K1 KCNQ1, thallium flux FluxOR fluorescence; active compounds read high; actives 0.35% (n = 310,000); P51787;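 active = fluorescence ratio B-score, a plate-corrected score, at least three library SD, with initial intensity B-score within 5 SD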
#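 System: Stable KCNQ1 CHO-K1 line | Incubation: 90 min dye loading and 20 min compound exposure, both at room temperature | Measure: Ratio B score | Medium: Assay buffer for compound exposure, DMSO matched across wells | Compound dosing: Single-concentration screen | Probe or stimulus: K+/Tl+ depolarizing stimulus | Measured by: Kinetic FluxOR fluorescence, 10 s baseline plus 110 s post-stimulus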
# KCNK9 inh: inhibitors of human KCNK9 two-pore domain potassium channel | B-score at 10 µM | HEK293 KCNK9, FluxOR thallium flux fluorescence; active compounds read low | actives 1.2% (n = 310,000) | Q9NPC2;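 active = ratio B-score over 3 SD below the library mean, with starting fluorescence within 5 SD of its mean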;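 also: negative B-score means less thallium flux so channel inhibition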
# hERG protect: compounds protecting human hERG from proarrhythmic drug block | Q12809 | CHO-hERG, FluxOR thallium flux, dofetilide IC70 present | activation (rescue from dofetilide block), less the hit threshold, % at 10 µM | actives 0.51% (n = 310,000) | AID 1511;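 active = activation above the mean of controls blocked by dofetilide plus 5 SD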;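 also: thallium influx through hERG after potassium depolarization seen as dye fluorescence rise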
# Active calls of the source: *; i = inactive; / = no result shown.
SMILES,Kir21 inh,KCNQ1 inh,KCNK3 block,KCNQ1 act,KCNK9 inh,hERG protect
CC(Sc1nnc(Cn2c(=O)sc3ccccc32)n1C)c1ccccc1 (stereo not given),-4.22*,i,i,i,i,-10.2
CCOc1cc(C(=O)OCc2cc(=O)n3c(C)csc3n2)ccc1OC,/,/,i,/,/,/
CC(C)C[C@@H](CO)N1CCN(C)CCC1=O,-1.32,i,i,i,i,-8.2
CCOc1ncccc1C(=O)OCC(=O)Nc1ccc(C(C)C)cc1,-1.54,i,i,i,i,-12.6
OC(COc1c(F)cc(Br)cc1F)CN1CCc2ccccc2C1 (stereo not given),-6.98*,i,i,i,i,-1.2
COc1cccc(-c2nc(N3CCCCC3C)c3ccccc3n2)c1O (stereo not given),-0.09,8*,i,i,i,-9.9
Cc1ccc(-c2nc(Nc3ccc(N4CCOCC4)cc3)c3ccccc3n2)cc1,-0.39,i,i,i,i,-5.8
Cc1cc(N2Cc3ccccc3C2)ccc1C=O,2.24,i,i,i,i,-7.7
CC1CCCN(C(=O)CSc2nnc3ccccn23)C1 (stereo not given),/,/,i,/,/,/
COc1ccc(OC)c(S(=O)(=O)NCc2csc(-c3ccccc3)n2)c1,-4.23*,i,i,i,i,-5.6
O=C(NCC1(c2ccccc2)CCCC1)c1ccccc1Br,-5.3*,i,i,i,i,-4.3
CC1CN(S(=O)(=O)c2ccc(-c3nc4ccccc4s3)cc2)CC(C)O1 (stereo not given),-0.25,i,i,i,i,4.6*
C#CCN1C(=O)S/C(=C\c2cc3c(cc2OC)OCO3)C1=O,-3.71,i,i,i,i,-11.8
CCN1CCN(Cc2ccc(NC(=O)Nc3ccc(SC)cc3)cc2)CC1,-4.82*,i,i,i,i,-12.0
CCOc1ccc(OCCNC(=O)c2cc(C3CC3)nc3c2cnn3C(C)C)cc1,/,/,-8.9*,/,/,/
Cc1cccc(C(=O)N2CCCC(N3CCN(c4ccccc4F)CC3)C2)n1 (stereo not given),-0.04,i,i,i,i,-9.8
CCN(Cc1ccccc1)C(c1ccc(C)cc1)c1nnnn1C(C)(C)C (stereo not given),-1.5,i,i,i,-7.75*,-6.4
N#C/C(=C(/O)CCl)c1nc(-c2ccccc2)cs1,-0.01,i,i,i,i,-13.8
Cc1cc(C)c2sc(N(CCN(C)C)C(=O)c3ccc4ccccc4c3)nc2c1,0.94,i,i,i,i,-15.7
Cc1ccc(OCCCCN2CCC(C)CC2)c(Br)c1,-6.01*,i,i,i,i,-11.2
CCCCCC[N+](C)(C)CC/C=C1/c2ccccc2Sc2ccc(Cl)cc21,-3.78,i,i,i,-7.97*,-16.9
O=c1oc2cc(O)ccc2c2c1CCCC2,-6.49*,i,i,i,i,-23.5
Cc1ccc(C(C)C)cc1S(=O)(=O)Nc1ccncc1,0.57,i,i,i,i,-1.0
Cc1ccc(C(=O)NCCC(=O)NCc2cc(=O)n(C)c(=O)n2C)cc1,1.23,i,i,8*,i,-5.5
O=C(NC(=S)Nc1ccccn1)c1cc(-c2ccccc2)nc2ccccc12,1.6,i,i,8*,i,3.6
SMILES,Kir21 inh,KCNQ1 inh,KCNK3 block,KCNQ1 act,KCNK9 inh,hERG protect
CCS(=O)(=O)C1=NN2C(=N)/C(=C\c3ccc(OC(=O)c4ccco4)c(Br)c3)C(=O)N=C2S1,-6.14*,i,/,i,i,-29.1
CCOC(=O)C1=C(C)N=C2SCCC(=O)N2[C@@H]1c1cccs1,-4.29*,i,i,i,i,-4.6
C=CCOC(=O)C1=C[C@H](c2csc3ccccc23)C[C@H](OCc2ccc(CO)cc2)O1,-1.32,6*,i,i,i,-20.3
O=C(CCc1nnc(CCCc2ccccc2)o1)NCCN1CCOC1=O,-0.28,i,i,i,i,-6.2
COc1ccc(CN(Cc2cccn2C)S(=O)(=O)c2ccc(F)cc2)cc1,1.43,i,i,i,-6.85*,-2.1
COc1ccc(S(=O)(=O)Nc2ccccc2)cc1,0.67,i,i,i,i,-7.5
S=C(NCc1ccccc1)N1CCn2cccc2C1c1cccnc1 (stereo not given),3.07,i,i,i,i,-6.9
CNCCCC1Sc2ccccc2Oc2ccccc21 (stereo not given),-5.99*,i,i,i,i,-8.9
O=C(CSCc1cccc(Cl)c1)Nc1ccccc1-c1ccccc1,-5.71*,i,i,i,i,-2.2
CCCCNc1c(-c2cccc(-c3ccc(OC)cc3)c2)nc2ccc(C)cn12,0.19,7*,i,i,i,-35.5
C[n+]1c(/C=C/c2ccc(O)cc2)ccc2ccccc21,-0.11,i,i,i,i,-11.1
COc1ccc(C2c3ccc4ccccc4c3Oc3ncn(CCO)c(=N)c32)cc1 (stereo not given),-5.21*,i,i,i,i,-13.2
Cc1cccc(OCC(=O)NNC(=O)c2ccc3nc[nH]c3c2)c1,/,/,i,/,/,/
O=S(=O)(NC(=S)NC1CCCCC1)c1ccc(Cl)cc1,0.47,i,i,i,i,5.5*
O=[N+]([O-])c1cccc(N(CC2CO2)S(=O)(=O)c2ccccc2)c1 (stereo not given),-4.71*,i,i,i,i,-3.5
Cc1ccc(C(=O)C(C)OC(=O)Cc2n[nH]c(=O)c3ccccc23)cc1 (stereo not given),-1.42,i,i,i,i,-7.9
CC(C)c1ccc(OCC(=O)NNC(=S)NC(=O)c2ccco2)c(Br)c1,0.25,i,i,47*,i,-12.8
Cc1ccc(CN2C(=O)NC(Cc3c[nH]c4ccccc34)C2=O)cc1 (stereo not given),-4.34*,i,i,i,i,-14.7
COc1cc2c(c(O)c1OC)-c1c(cc(OC)c(OC)c1O)[C@@H](OC(=O)c1ccccc1)[C@@](C)(O)[C@@H](C)[C@@H]2OC(C)=O,-0.22,i,/,i,i,4.7*
COC(=O)c1ccccc1NC(=O)/C=C/C(=O)O,-0.07,i,i,i,i,-0.2
CNc1nc(SC)nc2ccccc12,-1.51,i,i,i,i,6.6*
CCOC(=O)c1cnc2ncnn2c1N,0,i,i,i,i,-13.0
CCn1c(SCC(O)c2ccccc2)nnc1-c1ccccc1 (stereo not given),0.28,i,i,i,i,-8.0
